ChEMBL document CHEMBL1145813, “Synthesis and evaluation of 11C-labeled 6-substituted 2-arylbenzothiazoles as amyloid imaging agents” (J Med Chem, 2003)
pKi: −log10 of the molar value.

Key:
[1] = biological target: Amyloid-beta precursor protein (Homo sapiens, UniProt P05067); test: Binding affinity for Amyloid beta 1-40 aggregates in competition with [N-methyl-3H] BTA-1.
[2] = Percent injected dose per gram of compound to Swiss-Webster mice brain was measured after 2 min of intravenous injection; format: functional, Mus musculus
Procedure, shortened: (§1)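 Female Swiss-Webster mice (23–35 g) received 0.37–3.7 MBq of high specific activity (>7.4 GBq/μmol) 11C-labeled derivative by lateral tail vein, in ≤0.10 mL of 93% isotonic saline/7% ethanol. Mice were killed at 2 or 30 min, and whole brain minus cerebellum was gamma-counted and decay-corrected against injectate standards. %ID/g was multiplied by body weight (kg). The 2 min/30 min ratio was taken from these values.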

[3] = Percent injected dose per gram of compound to Swiss-Webster mice brain was measured after 30 min of intravenous injection; format: functional, Mus musculus; procedure, shortened: as §1
[4] = Ratio of percent injected dose per gram of compound to Swiss-Webster mice brain after 2 min and 30 min of intravenous injection; format: functional; procedure, shortened: as §1
[5] = Apparent lipophilicity was determined

Amyloid-beta precursor protein, sequence (P05067 whole entry): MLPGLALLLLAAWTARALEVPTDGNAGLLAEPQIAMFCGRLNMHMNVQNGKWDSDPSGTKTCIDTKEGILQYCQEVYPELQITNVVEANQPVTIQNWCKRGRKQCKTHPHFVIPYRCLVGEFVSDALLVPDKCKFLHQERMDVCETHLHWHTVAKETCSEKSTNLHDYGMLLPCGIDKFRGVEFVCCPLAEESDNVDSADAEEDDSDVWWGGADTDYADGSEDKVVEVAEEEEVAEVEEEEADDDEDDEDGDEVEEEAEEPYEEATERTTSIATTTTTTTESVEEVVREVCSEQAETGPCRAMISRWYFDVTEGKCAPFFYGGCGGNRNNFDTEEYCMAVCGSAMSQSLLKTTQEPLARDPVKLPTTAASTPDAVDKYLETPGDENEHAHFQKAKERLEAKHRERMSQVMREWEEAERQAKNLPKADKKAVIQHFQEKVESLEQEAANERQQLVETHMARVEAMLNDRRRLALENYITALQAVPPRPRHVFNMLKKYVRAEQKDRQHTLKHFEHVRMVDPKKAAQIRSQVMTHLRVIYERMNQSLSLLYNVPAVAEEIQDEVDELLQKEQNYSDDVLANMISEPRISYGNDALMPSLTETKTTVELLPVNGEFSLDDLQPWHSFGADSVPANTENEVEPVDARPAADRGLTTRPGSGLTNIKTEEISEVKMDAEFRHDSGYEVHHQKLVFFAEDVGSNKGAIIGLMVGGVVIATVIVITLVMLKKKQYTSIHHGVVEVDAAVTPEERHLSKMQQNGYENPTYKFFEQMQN

pKi [1] | chromatographic logD [5] | SMILES | ID [2] [%] | ID [3] [%] | Ratio [4]
8.54 | 4.4 | CN(C)c1ccc(-c2nc3ccc(Br)cc3s2)cc1 | 0.054 | 0.11 | 0.49
7.34 |  | Nc1ccc(-c2nc3ccc(O)cc3s2)cc1 |  |  | 
8.15 | 1.9 | COc1ccc2nc(-c3ccc(N)cc3)sc2c1 | 0.32 | 0.084 | 3.8
8.72 | 3.3 | COc1ccc2nc(-c3ccc(N(C)C)cc3)sc2c1 | 0.16 | 0.14 | 1.1
8.36 | 2 | CN(C)c1ccc(-c2nc3ccc(O)cc3s2)cc1 | 0.32 | 0.1 | 3
 |  | CNc1ccc(-c2nc3ccc(O)cc3s2)cc1 [PITTSBURGH COMPOUND B UNLABELLED] | 0.21 | 0.018 | 
7.96 | 3.2 | CN(C)c1ccc(-c2nc3ccc(C#N)cc3s2)cc1 | 0.24 | 0.097 | 2.5
7.19 | 3.8 | Cc1ccc2nc(-c3ccc(N(C)C)cc3)sc2c1 | 0.078 | 0.15 | 0.52
7.19 | 1.8 | N#Cc1ccc2nc(-c3ccc(N)cc3)sc2c1 |  |  | 
8.77 | 3.6 | CNc1ccc(-c2nc3ccc(Br)cc3s2)cc1 | 0.12 | 0.12 | 1
8.07 | 2.5 | CNc1ccc(-c2nc3ccc(C#N)cc3s2)cc1 | 0.32 | 0.063 | 5
8.14 | 2.9 | Nc1ccc(-c2nc3ccc(Br)cc3s2)cc1 |  |  | 
8.31 | 2.6 | CNc1ccc(-c2nc3ccc(OC)cc3s2)cc1 | 0.33 | 0.1 | 3.2
 | 2.7 | CNc1ccc(-c2nc3ccccc3s2)cc1 | 0.43 | 0.057 | 
 | 3.1 | CNc1ccc(-c2nc3ccc(C)cc3s2)cc1 | 0.22 | 0.083 | 
7.43 | 2 | Nc1ccc(-c2nc3ccccc3s2)cc1 |  |  | 
8.02 | 2.4 | Cc1ccc2nc(-c3ccc(N)cc3)sc2c1 |  |  | 
8.40 | 3.4 | CN(C)c1ccc(-c2nc3ccccc3s2)cc1 | 0.19 | 0.078 | 2.5
